Source: ChEMBL document CHEMBL1155436, “Phantasmidine: an epibatidine congener from the ecuadorian poison frog Epipedobates anthonyi” (J Nat Prod, 2010)
The source made the active and inactive calls. The rule behind the calls is not given here.

Assays:
[1] = Selectivity of beta4 nAChR over beta2 nAChR
[2] = target: T1, Neuronal acetylcholine receptor; alpha3/beta4 (Rattus norvegicus) (UniProt P04757+P12392); test: Agonist activity at rat alpha3beta4 nAChR expressed in HEK cells assessed as elevation of intracellular calcium after 1 hr by HPLC based fluorescence assay; assay type: functional, cell-based; conditions: HEK293
[3] = target: T2, Neuronal acetylcholine receptor; alpha3/beta4 (Homo sapiens) (UniProt P30926+P32297); test: Agonist activity at human alpha3beta4 nAChR in human SH-SY5Y cells assessed as membrane depolarization after 1 hr by HPLC based fluorescence assay; assay type: functional, cell-based
Method in brief: (§1)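 Membrane potential dye assay in native SH-SY5Y, IMR-32 or TE-671 cells. Cells grown near confluence on poly-D-lysine plates in DMEM with 10% FBS, washed in HBSS/20 mM HEPES pH 7.4, then loaded with dye 1 h in dark at room temperature. Ex 530/em 565 nm. Sequence: 15 s basal, HPLC fraction 105 s, 300 µM nicotine (added solution), 160 mM KCl (added solution). Response = basal-subtracted peak ÷ KCl maximum.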

[4] = target: T1, Neuronal acetylcholine receptor; alpha3/beta4 (Rattus norvegicus); test: Agonist activity at rat alpha3beta4 nAChR expressed in HEK cells assessed as membrane depolarization after 1 hr by HPLC based fluorescence assay; assay type: functional, cell-based; conditions: HEK293
Method in brief: (§2)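 Membrane potential assay in G418-selected KXR3β4R2, KXR4β4R1 or KXR4β2R2 lines on poly-D-lysine plates (DMEM, 10% FBS, near confluence). Cells washed in HBSS/HEPES pH 7.4 and loaded with no-wash dye 1 h dark at room temperature. Fractions reconstituted in HBSS/HEPES, added after 15 s basal, read 105 s. Nicotine (300 µM added solution) and KCl (160 mM) follow. Peak response normalised to KCl maximum after basal subtraction.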

[5] = target: T2, Neuronal acetylcholine receptor; alpha3/beta4 (Homo sapiens); test: Agonist activity at human alpha3beta4 nAChR in human IMR32 cells assessed as membrane depolarization after 1 hr by HPLC based fluorescence assay; assay type: functional, cell-based; conditions: IMR-32; method in brief: as §1
[6] = target: Neuronal acetylcholine receptor; alpha4/beta2 (Homo sapiens) (UniProt P17787+P43681); test: Agonist activity at human alpha4beta2 nAChR expressed in human K177 cells assessed as membrane depolarization after 1 hr by HPLC based fluorescence assay; assay type: functional, cell-based
[7] = target: Neuronal acetylcholine receptor; alpha4/beta2 (Rattus norvegicus) (UniProt P09483+P12390); test: Agonist activity at rat alpha4beta2 nAChR expressed in HEK cells assessed as membrane depolarization after 1 hr by HPLC based fluorescence assay; assay type: functional, cell-based; conditions: HEK293; method in brief: as §2
[8] = target: Acetylcholine receptor; alpha1/beta1/delta/gamma (Homo sapiens) (UniProt P02708+P07510+P11230+Q07001); test: Agonist activity at human alpha-1-beta-1-gamma-delta nAChR expressed in human TE671 cells assessed as membrane depolarization after 1 hr by HPLC based fluorescence assay; assay type: functional, cell-based; conditions: TE-671; method in brief: as §1
[9] = target: Neuronal acetylcholine receptor; alpha4/beta4 (Rattus norvegicus) (UniProt P09483+P12392); test: Agonist activity at rat alpha4beta4 nAChR expressed in HEK cells assessed as membrane depolarization after 1 hr by HPLC based fluorescence assay; assay type: functional, cell-based; conditions: HEK293; method in brief: as §2

Structure (SMILES) | fold change (FC) [1] | Activity [2] | Activity [3] | Activity [4] | Activity [5] | other results
c1cncc([C@H]2C[C@@H]3CC[C@H]2N3)c1 | 3 |  |  |  |  | 
Clc1ccc(C2CC3CCC2N3)cn1 (stereo not given) |  | Active | Active | Active | Active | 
Clc1ccc(C2=CCC[C@@H]3CC[C@H]2N3)cn1 | 3 |  |  |  |  | 
Clc1ccc2c(n1)O[C@@]13CC[C@@H]1NC[C@@H]23 |  | Active | Active | Active | Active | Activity [6]: inactive; Activity [7]: inactive; Activity [8]: inactive; Activity [9]: Active
O=C1NC[C@@]2(CN3CCC2CC3)O1 | > 20 |  |  |  |  | 
